Most compounds without a hit are left out; they make up all but 3.9% or so of the library.
ANO1 block = inhibitors of mouse TMEM16A calcium-activated chloride channel; AID 588511; 310,000 tested, 1.2% active; normalized B-score (activity score, 25-100; higher = stronger inhibition) at 10 µM; HEK293 TMEM16A/YFP iodide influx fluorescence, ionomycin;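 active = ratio plate-corrected score three or more library SD toward inhibition, starting fluorescence score within five deviations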;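 also: score derived from kinetic fluorescence span divided by baseline fluorescence per well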
TAAR1 ag = agonists of human TAAR1. Q96RJ0. CHO RD-HGA16 TAAR1, Fluo-8 calcium fluorescence; vehicle wells 0%, saturating PEA agonist 100%. activation, % at 3 µM. 360,000 tested, 0.99% active. AID 624467;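 active = activation above the mean activation of all test compounds in the run plus 3 SD, cut at about 38% in these data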
Target sequence (Q96RJ0 whole entry, looked up): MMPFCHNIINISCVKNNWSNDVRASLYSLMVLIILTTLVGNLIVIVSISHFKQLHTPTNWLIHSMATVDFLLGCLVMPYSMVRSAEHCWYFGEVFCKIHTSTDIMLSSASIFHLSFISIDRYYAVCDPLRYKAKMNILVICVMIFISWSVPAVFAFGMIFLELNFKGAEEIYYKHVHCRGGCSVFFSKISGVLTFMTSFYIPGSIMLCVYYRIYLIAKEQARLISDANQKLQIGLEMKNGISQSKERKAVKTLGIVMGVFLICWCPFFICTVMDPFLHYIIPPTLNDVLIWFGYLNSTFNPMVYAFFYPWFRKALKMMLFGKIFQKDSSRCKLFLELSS
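Test system: RD-HGA16 (CHO) cells co-expressing Gα16 and hTAAR1; dosing: one-point dosing at 3 µM (nominal); timing: 17-24 h seeding, 75 min 37 °C dye, 30 min RT; signal: kinetic Fluo-8 calcium fluorescence; read-out basis: % activation relative to PEA EC100 response; controls: DMSO and PEA EC100; replicates: n 1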
CRFR2-BP antag = antagonists of CRF-binding protein/CRF-R2 receptor complex; 350,000 tested, 0.59% active; HEK293 CRF-R2/CRF-BP, CRF-induced calcium fluorescence; inhibition, % at 11.8 µM; AID 588475;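 active = inhibition of the ligand-induced calcium signal above about 50% at the single tested concentration, limit read from the data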
TAAR1 antagonist = human TAAR1 antagonism | Q96RJ0 | CHO RD-HGA16 TAAR1, Fluo-8 calcium fluorescence, antagonist | inhibition, % at 3 µM | 360,000 tested, 1.5% active | AID 624466;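 active = inhibition above a per-plate cutoff, the mean inhibition of test compounds on that plate plus 3 SD, cut at about 49% in these data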
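Assay system: RD-HGA16 CHO cells with stable hTAAR1 and Gα16 / Reagent: EC80 β-phenethylamine stimulus / Doses: 3 µM, single point / Timing: dye loading 75 min at 37 °C, then 30 min room temperature / Measured by: Fluo-8 intracellular calcium dye fluorescence, real-time kinetic reads / Controls: vehicle wells and EC80 agonist wells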
CRFBP-R2 agonist = agonists of human CRF-binding protein/CRF-R2 receptor complex; HEK293 CRF-R2/CRF-BP, calcium dye fluorescence (FLIPR); percent of saturating CRF peptide response; activation, % at 13.2 µM; 350,000 tested, 0.46% active;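 active = activation of at least 50%, plus an integration ratio under a set limit after plate pattern correction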
TMEM16A act = mouse TMEM16A channel activation, primary screen. 340,000 tested, 0.3% active. Q8BHY3. HEK293 TMEM16A/YFP-H148Q/I152L, iodide quench fluorescence; hits give low values. B-score at 10 µM;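 active = fluorescence-ratio B-score plate-corrected deviation score at least 3 library SD below zero, with starting fluorescence score within 5 deviations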;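 also: channel opened by trigger with iodide after compound preincubation; score built on the fluorescence ratio of max minus min over baseline; more negative score means more quench and so TMEM16A activation or potentiation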
TMEM16A reconf = TMEM16A (mouse) chloride channel inhibition, re-confirmation; shares compounds with ANO1 block; HEK293 TMEM16A/YFP-H148Q, iodide quench fluorescence; ionomycin added to raise cell calcium; inhibition, % at 10 µM; 2,300 tested, 39% active; AID 652189;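 active = mean duplicate percent inhibition, scaled so buffer wells are 0 and the reference blocker 100, over three buffer SD above buffer mean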
HEK293 Ca mobil = calcium mobilization counter-screen hit for TMEM16A inhibitor series; shares compounds with ANO1 block; TMEM16A/YFP HEK293, Fluo4 calcium mobilization; calcium response (% of ionomycin), % at 10 µM; 2,300 tested, 2% active; AID 652231;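 active = duplicate-averaged calcium signal over 20% of the ionomycin maximum, relative to buffer baseline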;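 also: each well's signal is peak minus trough fluorescence divided by its pre-addition baseline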
Parental YFP cnt = counter-screen for TMEM16A inhibitors: effect in parental YFP-HEK293 cells; 2,300 tested, under 10 active; YFP ratio F(max-min)/F0 at 10 µM; iodide YFP quench, ionomycin; shares compounds with ANO1 block;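 active = yellow fluorescent protein signal ratio exceeding the buffer control mean by over 5 SD of those controls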;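 also: ratio is mean of duplicate wells from kinetic YFP trace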
ClC-1 inh = selectivity of TMEM16A inhibitors: inhibition of rat ClC-1 chloride channel; shares compounds with ANO1 block; CHO ClC-1-YFP, iodide influx fluorescence quench; iodide control reads 0, buffer control 100; ratio percent, % at 10 µM; 2,300 tested, under 10 active; AID 652236;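 active = duplicate-mean ratio percent above the mean of iodide-only control wells, which defines zero, plus 5 of their SD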;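 also: higher percent means stronger block of ClC-1 iodide influx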
Numbers stand for hits.

What do the screens show for `Cc1cc2c(NCCc3ccccc3)ncnc2s1`?
ANO1 block: 25; TAAR1 ag: inactive; CRFR2-BP antag: inactive; TAAR1 antagonist: inactive; CRFBP-R2 agonist: inactive; TMEM16A act: inactive; TMEM16A reconf: 24%; HEK293 Ca mobil: inactive; Parental YFP cnt: inactive; ClC-1 inh: inactive

Results for O=S(=O)(NCc1ccccc1)c1cccc2cccnc12 ?
ANO1 block: inactive; TAAR1 ag: inactive; CRFR2-BP antag: inactive; TAAR1 antagonist: inactive; CRFBP-R2 agonist: inactive; TMEM16A act: inactive

What do the screens show for `CC(C)C(C)(C#N)NC(=O)CSc1ncnc2sc(-c3ccccc3)cc12` (stereo not given)?
ANO1 block: 25; TAAR1 ag: inactive; CRFR2-BP antag: inactive; TAAR1 antagonist: inactive; CRFBP-R2 agonist: inactive; TMEM16A act: inactive; TMEM16A reconf: inactive; HEK293 Ca mobil: inactive; Parental YFP cnt: inactive; ClC-1 inh: inactive

What do the screens show for `COc1ccc(N(Cc2cc(=O)[nH]c3ccccc23)C(=O)CCl)cc1`?
ANO1 block: inactive; TAAR1 ag: inactive; CRFR2-BP antag: inactive; TAAR1 antagonist: inactive; CRFBP-R2 agonist: inactive; TMEM16A act: inactive

How did Cc1ccc2nc(C(Cl)(Cl)Cl)nc(N/N=C/c3ccncc3)c2c1 do in these assays?
ANO1 block: inactive; TAAR1 ag: inactive; CRFR2-BP antag: inactive; TAAR1 antagonist: inactive; CRFBP-R2 agonist: inactive; TMEM16A act: inactive

Results for COc1ccc(-n2c(-c3ccc(Cl)cc3)c[nH]c2=S)cc1 ?
ANO1 block: inactive; TAAR1 ag: inactive; CRFR2-BP antag: inactive; TAAR1 antagonist: inactive; CRFBP-R2 agonist: inactive; TMEM16A act: inactive

Results for C=CCc1c(C)nc(C)nc1N/N=C/c1ccc([N+](=O)[O-])cc1 ?
ANO1 block: inactive; TAAR1 ag: inactive; CRFR2-BP antag: inactive; TAAR1 antagonist: inactive; CRFBP-R2 agonist: inactive; TMEM16A act: inactive

Results for O=C(Nc1nnc(-c2cccs2)o1)c1cccc(F)c1 ?
ANO1 block: inactive; TAAR1 ag: inactive; CRFR2-BP antag: inactive; TAAR1 antagonist: inactive; CRFBP-R2 agonist: inactive; TMEM16A act: inactive

Results for Cc1ccccc1NC(=O)Cc1c[nH]c2ccccc12 ?
ANO1 block: inactive; TAAR1 ag: inactive; CRFR2-BP antag: inactive; TAAR1 antagonist: inactive; CRFBP-R2 agonist: inactive; TMEM16A act: inactive

What do the screens show for `Cc1cc(Cl)c(S(=O)(=O)N2CCCCCC2)cc1OCC(=O)NC1CCCCC1`?
ANO1 block: 100; TAAR1 ag: inactive; CRFR2-BP antag: inactive; TAAR1 antagonist: inactive; CRFBP-R2 agonist: inactive; TMEM16A act: inactive; TMEM16A reconf: 24%; HEK293 Ca mobil: inactive; Parental YFP cnt: inactive; ClC-1 inh: inactive

How did O=C(CCCCCNC(=O)N1CCn2c1nc1ccccc12)N[C@@H](Cc1ccccc1)C(=O)O do in these assays?
ANO1 block: inactive; TAAR1 ag: inactive; CRFR2-BP antag: inactive; TAAR1 antagonist: inactive; CRFBP-R2 agonist: inactive; TMEM16A act: inactive

How did Cc1ccccc1-c1cc(C(=O)n2cccn2)c2cc(Cl)ccc2n1 do in these assays?
ANO1 block: 25; TAAR1 ag: inactive; CRFR2-BP antag: inactive; TAAR1 antagonist: inactive; CRFBP-R2 agonist: inactive; TMEM16A act: inactive; TMEM16A reconf: inactive; HEK293 Ca mobil: inactive; Parental YFP cnt: inactive; ClC-1 inh: inactive

How did O=C(COC(=O)C1(c2ccc(F)cc2)CCCC1)Nc1ncc(C(F)(F)F)cc1Cl do in these assays?
ANO1 block: 100; TAAR1 ag: inactive; CRFR2-BP antag: inactive; TAAR1 antagonist: inactive; CRFBP-R2 agonist: inactive; TMEM16A act: inactive; TMEM16A reconf: 55%; HEK293 Ca mobil: inactive; Parental YFP cnt: inactive; ClC-1 inh: inactive

Results for Cc1ccc(-c2noc(CSc3nnnn3C3CCCCC3)n2)cc1 ?
ANO1 block: 100; TAAR1 ag: inactive; CRFR2-BP antag: inactive; TAAR1 antagonist: inactive; CRFBP-R2 agonist: inactive; TMEM16A act: inactive; TMEM16A reconf: 30%; HEK293 Ca mobil: inactive; Parental YFP cnt: inactive; ClC-1 inh: inactive

How did COc1ccc(C(=O)NCCCCNC(=O)c2ccc(OC)c(OC)c2)cc1OC do in these assays?
ANO1 block: inactive; TAAR1 ag: inactive; CRFR2-BP antag: inactive; TAAR1 antagonist: inactive; CRFBP-R2 agonist: inactive; TMEM16A act: inactive

How did CCCc1ccc(C(=O)NC(=O)c2ccccc2O)cc1 do in these assays?
ANO1 block: 100; TAAR1 ag: inactive; CRFR2-BP antag: inactive; TAAR1 antagonist: inactive; CRFBP-R2 agonist: 51; TMEM16A act: inactive; TMEM16A reconf: 34%; HEK293 Ca mobil: 22%; Parental YFP cnt: inactive; ClC-1 inh: inactive

What do the screens show for `CCCCOc1cccc(-c2cc(C(=O)NNC(=S)NCC)c3ccccc3n2)c1`?
ANO1 block: 25; TAAR1 ag: inactive; CRFR2-BP antag: inactive; TAAR1 antagonist: inactive; CRFBP-R2 agonist: inactive; TMEM16A act: inactive; TMEM16A reconf: 24%; HEK293 Ca mobil: inactive; Parental YFP cnt: inactive; ClC-1 inh: inactive

What do the screens show for `C/C=C(/C)C(=O)O[C@@H]1c2c(ccc3ccc(=O)oc23)OC(C)(C)[C@@H]1OC(=O)/C(C)=C\C`?
ANO1 block: 100; TAAR1 ag: inactive; CRFR2-BP antag: inactive; TAAR1 antagonist: inactive; CRFBP-R2 agonist: inactive; TMEM16A act: inactive; TMEM16A reconf: 23%; HEK293 Ca mobil: inactive; Parental YFP cnt: inactive; ClC-1 inh: inactive

Results for O=C(NC1CC1)C1CC(=O)N(c2ccc(F)cc2)C1 (stereo not given) ?
ANO1 block: inactive; TAAR1 ag: inactive; CRFR2-BP antag: inactive; TAAR1 antagonist: inactive; CRFBP-R2 agonist: inactive; TMEM16A act: inactive

What do the screens show for `CCc1nc2ccc(C(=O)Nc3cccc(OCC(=O)N(C)C)c3)cn2c1N(C)C(=O)c1cccc(OC)c1`?
TAAR1 ag: inactive; TAAR1 antagonist: inactive

Screens from PubChem BioAssay.
